In the library only some 4.9% were active in any assay of this set; here they are far more common.
RAM inhibit: yeast RAM network inhibition. inhibition, % at 50 µM. 190,000 tested, 1.8% active. S. cerevisiae dse1pr::URA3 reporter, 5-FOA growth OD615, 2 d; analog-sensitive cbk1-as2 kinase mutant strain. AID 868;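 active = inhibition above a set limit, 3 SD over mean compound inhibition, cut at about 8.4% in these data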;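 also: 0% = DMSO-only wells with no growth and 100% = 10 µM 1-NA-PP1 full growth; inhibition rescues growth on 5-FOA so higher OD means more RAM inhibition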
NPY Y1 blocker: blocks the human neuropeptide Y Y1 receptor | HEK293-CNG Y1 cells, membrane potential fluorescence; NPY at EC95, then isoproterenol | inhibition, % at 3.6 µM | 200,000 tested, 1% active | AID 1040;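 active = inhibition above the campaign mean inhibition of all tested compounds plus 3 SD, cut at about 20% in these data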;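 also: 0% = DMSO wells given NPY plus isoproterenol and 100% = isoproterenol alone without NPY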
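Material: HEK293 Y1/CNG channel cell line | Also added: NPY (25 nM), isoproterenol (1 µM), Ro 20-1724 (25 µM) | Compound: One concentration, 3.6 µM, in 0.4% DMSO | Schedule: 3 h dye uptake, 1 h room-temperature compound, 45 min post-isoproterenol | Signal: Membrane-potential fluorescent dye readout | Read-out: % inhibition of NPY effect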
NPY-Y2 PAM-ag: potentiates or activates human NPY-Y2 receptor. 220,000 tested, 0.45% active. activation, % at 3.6 µM. AID 1359. cells expressing NPY-Y2, potentiator/agonist read-out. P49146; in the data active = activation above about 27%;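 also: cells stimulated with NPY near EC25 plus isoproterenol at EC100; 0% = vehicle plus submaximal agonist and 100% = vehicle plus saturating agonist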
Target sequence (P49146 whole entry, looked up): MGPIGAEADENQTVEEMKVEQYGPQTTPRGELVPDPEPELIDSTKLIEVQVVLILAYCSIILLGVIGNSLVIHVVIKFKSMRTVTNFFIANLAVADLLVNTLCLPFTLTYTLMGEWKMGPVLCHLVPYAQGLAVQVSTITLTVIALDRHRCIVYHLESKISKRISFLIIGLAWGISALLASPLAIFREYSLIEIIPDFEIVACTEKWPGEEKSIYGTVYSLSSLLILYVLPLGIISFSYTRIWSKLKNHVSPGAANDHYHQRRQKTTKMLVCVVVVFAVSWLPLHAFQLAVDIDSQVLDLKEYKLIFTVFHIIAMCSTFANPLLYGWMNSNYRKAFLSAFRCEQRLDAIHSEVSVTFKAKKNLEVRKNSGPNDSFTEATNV
NPY Y2 blocker: antagonists of human neuropeptide Y receptor Y2. P49146. NPY-Y2 expressing cells, antagonist mode. inhibition, % at 2.7 µM. 140,000 tested, 0.99% active. AID 793; in the data active = inhibition above about 17%;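 also: 0% = vehicle with agonist challenge and 100% = reference antagonist with challenge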
NPY1 pot ag: human NPY-Y1 potentiation or agonism, primary screen | P25929 | NPY-Y1 expressing cells, potentiator/agonist activation | activation, % at 3.6 µM | 220,000 tested, 0.37% active | AID 1304; in the data active = activation above about 33%, passing the limit was not always enough;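 also: cells stimulated with NPY at EC10 then isoproterenol at EC100; 0% = low agonist plus stimulus and 100% = saturating agonist plus stimulus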
WT yeast gro inh: growth inhibition of WT yeast, mitochondrial fusion screen; mitochondrial fusion phenotypic screen, WT strain; inhibition, % at 10 µM; 190,000 tested, 2.1% active; in the data active = inhibition above about 58%; tested in S. cerevisiae
An asterisk follows results filed as active; . = no result shown.

SMILES	RAM inhibit	NPY Y1 blocker	NPY-Y2 PAM-ag	NPY Y2 blocker	NPY1 pot ag	WT yeast gro inh
Cc1ccc(NC(=O)CC(C)N2CCCC2)cc1 (configuration not stated)	-0.8	-0.9	1.2	6.5	2.6	9.9
COC(=O)[C@@]1(Cc2ccc(OC)cc2)[C@H]2c3cc(C(=O)N4CCCC4)n(Cc4ccc(C)o4)c3C[C@H]2CN1C(=O)c1ccccc1	6.4	31.9*	3.3	22.9*	-6.0	65.2*
CC(C)(C)c1ccc(Oc2ccc(NC(=O)c3ccco3)cn2)cc1	.	.	57.6*	.	53.9*	.
Cc1ccc(NC(=O)Cn2c(O)c(N=NS(=O)(=O)c3ccc(C)cc3)c3ccccc32)cc1	0.2	-2.2	-0.9	-0.6	-13.9	-11.5
O=C(NCc1ccco1)c1ccc2c(c1)N(Cc1ccccc1)CCS2	.	.	0.6	.	14.9	.
CCN(CC)S(=O)(=O)c1cccc(C(=O)Nc2sc3c(c2C(N)=O)CCCC3)c1	3.2	0.8	-7.7	0.9	-3.5	72.5*
O=C(Nc1cccc(F)c1)c1cccnc1NCCc1ccccc1	-0.4	-1.4	14.8	0.0	-5.1	36.3
CC(C)c1ccc(NS(=O)(=O)c2ccc(Cl)nc2)cc1	-1.1	-2.6	6.5	0.8	1.1	24.5
O=C(CSc1nnc(-c2cccnc2)n1-c1ccccc1)NCc1ccc2c(c1)OCO2	0.5	-6.0	-2.6	1.6	-14.6	-30.9
CC(C)N(C(=O)c1ccc2nc(-c3ccccc3)c(-c3ccccc3)nc2c1)C(C)C	5.8	-8.9	-3.8	-2.9	8.9	53.5
O=[N+]([O-])c1cc(CN2CCC(O)CC2)ccc1Cl	2.3	3.5	1.8	.	-16.4	-6.8
COc1ccc2c(c1)CCc1c-2n[nH]c1C(=O)O	0.9	-4.7	39.8*	-3.0	32.2	72.2*
N#CC(Sc1ccccn1)c1ccc(Cl)cc1 (configuration not stated)	0.5	-0.5	-3.4	.	-3.3	73.1*
COc1cc(NC(=O)c2ccc(F)cc2)c(OC)cc1Cl	1.3	6.0	-0.2	3.4	-35.1	5.4
CCOC(=O)c1c(C)oc2ccc(OC(=O)c3cccs3)cc12	6.0	2.5	-3.6	9.3	-13.6	67.9*
COc1ccccc1NC(=O)Cn1cnc2sc(C)c(S(=O)(=O)N3CCCCC3)c2c1=O	8.9*	3.5	-3.5	3.3	14.4	-1.2
COc1cc(OC)nc(Oc2ccccc2C(=O)Oc2cccc(C)c2)n1	1.8	6.9	-10.1	4.3	2.1	59.9*
CC(C)c1ccc(Nc2nc(NCc3ccco3)nc(N3CCOCC3)n2)cc1	-0.5	-3.8	-18.7	0.2	-0.5	58.3*
O=C(CCc1ccccc1)N1N=C(c2ccncc2)CC1(O)C(F)(F)F (configuration not stated)	-0.1	1.1	0.4	.	14.2	-21.9
O=C(Cn1nc(C(F)(F)F)cc1C1CC1)Nc1ccccc1F	-0.9	5.3	-5.5	-0.8	-0.8	-0.8
CCCCC(=O)NNC(=S)NC(=O)c1ccc([N+](=O)[O-])cc1	-0.3	3.2	6.0	.	9.4	14.2
Cc1ccc(-c2cc(C(F)F)n3ncc(C(=O)Nc4c(C)nn(Cc5c(Cl)cccc5Cl)c4C)c3n2)cc1	2.0	-4.9	2.0	1.9	6.5	-5.2
CC(C)(C)CC(=O)O/N=C(\N)c1ccncc1	-0.1	-2.9	-9.8	.	1.9	1.1
CCC(Sc1nc2c(cnn2-c2ccc(Cl)cc2)c(=O)[nH]1)C(=O)OC (configuration not stated)	4.0	3.6	-12.5	2.6	8.4	-7.5
Cc1ccc(Nc2nc3ccccc3nc2-n2nc(C)cc2C)cc1	8.7*	-0.6	-2.2	2.0	-5.9	-7.9
SMILES	RAM inhibit	NPY Y1 blocker	NPY-Y2 PAM-ag	NPY Y2 blocker	NPY1 pot ag	WT yeast gro inh
O=C(Cc1ccc(Cl)cc1)NC(=S)Nc1ccccc1N1CCOCC1	3.5	-0.2	1.4	1.0	11.9	62.2*
O=C(/C=C/c1ccc(Br)cc1)Nc1ccc(S(=O)(=O)Nc2ncccn2)cc1	9.8*	3.0	-10.7	.	9.3	-3.7
O=C(CNC(=S)N(Cc1ccccc1)Cc1ccccc1F)NCCc1ccccc1	11.4*	-3.7	-3.7	.	-5.3	64.0*
CCOC(=O)/C(=N\Nc1ccccc1)c1csc(Nc2ccc(C)cc2)n1	10.2*	4.7	7.4	-2.3	-6.3	-2.8
COc1ccc(NC(=O)CC(c2ccc(F)cc2)c2ccc(OC(C)C)cc2)cc1 (configuration not stated)	9.3*	7.4	13.9	9.8	20.7	10.3
CCOC(=O)C1=C(CC)Nc2ccccc2N=C1NC(=O)CCN1C(=O)C2CCCCC2C1=O (configuration not stated)	0.4	0.7	1.8	.	-13.9	1.3
O=C(c1ccco1)N1CCN(Cc2nnnn2CC2CCCO2)CC1 (configuration not stated)	-1.4	-1.9	-9.2	.	19.8	-12.3
CCc1nnc(NC(=O)CSc2ncnc3scc(-c4ccc(C)cc4)c23)s1	3.1	2.1	-5.6	3.1	-15.0	-10.7
O=C(Nc1cccc(Cl)c1)N(CCCN1CCOCC1)Cc1ccccc1F	2.1	3.0	-24.0	1.9	-11.7	21.0
Cc1cc(C)cc(NC(=O)c2ccc([N+](=O)[O-])o2)c1	-0.8	-2.9	-11.2	.	-14.6	77.6*
CCc1cc(=O)oc2c(CN3CCCC3)c(O)c(Cl)cc12	-0.7	4.8	1.1	0.0	9.6	9.2
CCCN1C(=O)/C(=C/c2ccc(N3CCCC3)c(C)c2)NC1=S	5.4	5.0	-14.8	1.0	-7.5	69.4*
O=C(CSCCN1C(=O)c2ccccc2C1=O)Nc1ccc2ccccc2c1	9.2*	1.2	3.5	5.4	-14.2	-7.5
Cc1cccc(NC(=S)N/N=C2/CCCCc3ccccc32)c1	4.4	2.1	-15.0	6.6	-14.2	63.2*
COC(=O)c1c(NC(=O)CN2CCOCC2)sc2c1CCC(C)C2 (configuration not stated)	0.5	0.6	-1.3	1.5	-21.0	0.3
O=C1CC(C(=O)NCc2ccccc2)C2(CCCC2)O1 (configuration not stated)	2.3	-2.6	4.8	4.2	-17.6	65.1*
CCOC(=O)c1cnc2ccc(OCC)cc2c1NCc1ccccc1	1.7	69.7*	-66.6	65.7*	-198.9	86.5*
O=C(CNCC1CCCO1)Nc1ccccc1N1CCOCC1 (configuration not stated)	1.5	-1.4	3.4	2.0	41.8*	-6.2
C=CCSC1=C(C#N)C(c2ccccc2OC)CC(=O)N1 (configuration not stated)	-1.4	0.3	0.5	1.3	14.3	0.3
O=C(Nc1cccc(S(=O)(=O)N2CCCCC2)c1)Nc1ccc(Cl)cc1Cl	4.8	-2.7	6.5	1.4	9.7	81.7*
COCCCn1c(C)nnc1SCC(=O)NCc1ccco1	0.4	-0.6	1.8	0.7	7.6	-3.4
Cn1c(CN2CCCCC2)nc2cc(NC(=O)c3ccc(Cl)cc3)ccc21	1.9	-1.0	-7.3	-1.6	26.8	70.5*

From PubChem
